Test results reported in ChEMBL document CHEMBL2424572 (J Med Chem, 2013).

Experiments:
[1] = tested on: Mus musculus; test: Biodistribution in wild type CD1 mouse small intestine assessed as metabolite 1 at 11.1 MBq, iv measured at 30 mins by gamma counting-based HPLC analysis; type: ADME, organism-based; conditions: in vivo, 0.5 h
Procedure, shortened: (§1)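 About 11.1 MBq injected by tail vein (≤200 μL) into three mice, killed 30 min p.i. Tissues weighed and homogenized in 1% SDS/PBS, extracted with acetonitrile/acetic acid, frozen on dry ice, thawed, centrifuged 13000 rpm 8 min. Supernatants gamma-counted against a dose aliquot for %ID/g, then radio-HPLC on C18 (acetonitrile/water, 0.05% TFA).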

[2] = tested on: Mus musculus; test: Biodistribution in wild type CD1 mouse gall bladder assessed as metabolite 5 at 11.1 MBq, iv measured at 30 mins by gamma counting-based HPLC analysis; type: ADME, organism-based; conditions: in vivo, 0.5 h; procedure, shortened: as §1
[3] = tested on: Serum; test: Metabolic stability in mouse serum at 5 MBq after 30 to 120 mins by radio-HPLC analysis; type: ADME, cell-free
Procedure, shortened: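 PBS-formulated radioligand (20 μL, 5 MBq) added to 200 μL mouse serum at 37 °C. 20 μL samples taken at 10−120 min, quenched in MeOH/CH2Cl2 1:1 and centrifuged 2 min. Organic layer analysed by radio-HPLC, isocratic 35% CH3CN/water (0.1% TFA) for 13 min, then gradient.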

[4] = tested on: Mus musculus; test: Biodistribution in wild type CD1 mouse gall bladder assessed as metabolite 2 at 11.1 MBq, iv measured at 30 mins by gamma counting-based HPLC analysis; type: ADME, organism-based; conditions: in vivo, 0.5 h; procedure, shortened: as §1
[5] = tested on: Mus musculus; test: Biodistribution in wild type CD1 mouse gall bladder assessed as metabolite 4 at 11.1 MBq, iv measured at 30 mins by gamma counting-based HPLC analysis; type: ADME, organism-based; conditions: in vivo, 0.5 h; procedure, shortened: as §1
[6] = tested on: Muscle tissue; test: Biodistribution in […] mouse muscle at 250 kBq/g, iv after 90 to 120 mins by PET analysis; type: ADME, organism-based; conditions: in vivo
Procedure, shortened: (§2)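 Tracer dosed at 250 kBq/g body weight as a tail-vein bolus (100 μL, flushed with 100 μL saline) into C57/Bl6 mice, then PET scanning on a submillimeter-resolution small-animal scanner. Time-activity curves were drawn for regions of interest as %ID; images cover frames up to 90−120 min p.i.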

[7] = tested on: Brain; test: Biodistribution in […] mouse brain at 250 kBq/g, iv after 90 to 120 mins by PET analysis; type: ADME, organism-based; conditions: in vivo; procedure, shortened: as §2
[8] = tested on: Kidney; test: Biodistribution in wild type CD1 mouse kidney assessed as metabolite 3 at 11.1 MBq, iv measured at 30 mins by gamma counting-based HPLC analysis; type: ADME, organism-based; conditions: in vivo, 0.5 h; procedure, shortened: as §1
[9] = tested on: Mus musculus; test: Biodistribution in wild type CD1 mouse gall bladder assessed as metabolite 1 at 11.1 MBq, iv measured at 30 mins by gamma counting-based HPLC analysis; type: ADME, organism-based; conditions: in vivo, 0.5 h; procedure, shortened: as §1
[10] = tested on: Lung; test: Biodistribution in […] mouse lung at 250 kBq/g, iv after 90 to 120 mins by PET analysis; type: ADME, organism-based; conditions: in vivo; procedure, shortened: as §2
[11] = 1-octanol-PBS buffer partition coefficient, log D of the compound at 20 kBq after 1 min by gamma counting analysis; type: physicochemical
[12] = tested on: Mus musculus; test: Biodistribution in wild type CD1 mouse small intestine assessed as metabolite 5 at 11.1 MBq, iv measured at 30 mins by gamma counting-based HPLC analysis; type: ADME, organism-based; conditions: in vivo, 0.5 h; procedure, shortened: as §1
[13] = tested on: Mus musculus; test: Biodistribution in wild type CD1 mouse small intestine assessed as metabolite 3 at 11.1 MBq, iv measured at 30 mins by gamma counting-based HPLC analysis; type: ADME, organism-based; conditions: in vivo, 0.5 h; procedure, shortened: as §1
[14] = tested on: Mus musculus; test: Biodistribution in […] mouse myocardium at 250 kBq/g, iv after 90 to 120 mins by PET analysis; type: ADME, organism-based; conditions: in vivo; procedure, shortened: as §2
[15] = target: Neutrophil collagenase (Homo sapiens, UniProt P22894); test: Inhibition of MMP-8 (unknown origin) using 7-methoxycoumarin-4-yl)acetyl-Pro-Leu-Gly-Leu-(3-(2,4-dinitrophenyl)-L-2,3-diamino-propionyl)Ala-Arg-NH2 as substrate preincubated for 30 mins followed by substrate addition by fluorescence assay
Chain of Neutrophil collagenase (P22894 whole entry): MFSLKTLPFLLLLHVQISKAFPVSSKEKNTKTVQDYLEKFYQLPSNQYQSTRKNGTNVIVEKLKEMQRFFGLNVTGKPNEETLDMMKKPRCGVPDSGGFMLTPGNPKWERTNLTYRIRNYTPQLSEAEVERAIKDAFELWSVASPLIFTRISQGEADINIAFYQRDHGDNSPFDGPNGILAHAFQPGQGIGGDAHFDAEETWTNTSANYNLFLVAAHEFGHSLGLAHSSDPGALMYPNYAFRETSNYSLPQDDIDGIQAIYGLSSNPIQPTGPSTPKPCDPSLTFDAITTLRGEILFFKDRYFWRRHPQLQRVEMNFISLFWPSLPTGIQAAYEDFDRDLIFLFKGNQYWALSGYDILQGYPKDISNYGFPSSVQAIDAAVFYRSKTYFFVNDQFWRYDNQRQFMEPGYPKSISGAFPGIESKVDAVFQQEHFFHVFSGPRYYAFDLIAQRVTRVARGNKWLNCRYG
Procedure, shortened: (§3)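 Activated MMP (2 nM) preincubated with inhibitor (10 pM to 1 mM) in 50 mM Tris-HCl pH 7.5, 0.2 M NaCl, 5 mM CaCl2, 20 μM ZnSO4, 0.05% Brij 35, 37 °C for 30 min.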

[16] = target: Collagenase 3 (Homo sapiens, UniProt P45452); test: Inhibition of MMP-13 (unknown origin) using 7-methoxycoumarin-4-yl)acetyl-Pro-Leu-Gly-Leu-(3-(2,4-dinitrophenyl)-L-2,3-diamino-propionyl)Ala-Arg-NH2 as substrate preincubated for 30 mins followed by substrate addition by fluorescence assay; procedure, shortened: as §3
[17] = target: 72 kDa type IV collagenase (Homo sapiens, UniProt P08253); test: Inhibition of MMP-2 (unknown origin) using 7-methoxycoumarin-4-yl)acetyl-Pro-Leu-Gly-Leu-(3-(2,4-dinitrophenyl)-L-2,3-diamino-propionyl)Ala-Arg-NH2 as substrate preincubated for 30 mins followed by substrate addition by fluorescence assay; procedure, shortened: as §3
Chain of 72 kDa type IV collagenase (P08253 whole entry): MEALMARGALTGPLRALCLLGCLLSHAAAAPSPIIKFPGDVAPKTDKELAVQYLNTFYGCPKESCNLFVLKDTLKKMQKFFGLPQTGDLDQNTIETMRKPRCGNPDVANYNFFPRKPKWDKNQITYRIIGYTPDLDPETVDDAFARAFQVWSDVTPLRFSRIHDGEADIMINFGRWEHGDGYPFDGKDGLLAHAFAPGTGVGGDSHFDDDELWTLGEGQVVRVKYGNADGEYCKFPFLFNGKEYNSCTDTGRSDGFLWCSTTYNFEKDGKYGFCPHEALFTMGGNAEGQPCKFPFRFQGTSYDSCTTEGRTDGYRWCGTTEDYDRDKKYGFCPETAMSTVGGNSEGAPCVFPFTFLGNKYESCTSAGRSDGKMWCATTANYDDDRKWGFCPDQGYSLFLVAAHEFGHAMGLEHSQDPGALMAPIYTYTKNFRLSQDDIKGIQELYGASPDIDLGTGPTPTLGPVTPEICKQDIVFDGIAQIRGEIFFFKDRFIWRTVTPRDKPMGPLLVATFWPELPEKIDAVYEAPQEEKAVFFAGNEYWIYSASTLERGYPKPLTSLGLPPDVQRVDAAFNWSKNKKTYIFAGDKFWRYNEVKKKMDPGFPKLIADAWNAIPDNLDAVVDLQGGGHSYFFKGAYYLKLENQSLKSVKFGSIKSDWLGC

[18] = target: Matrix metalloproteinase-9 (Homo sapiens, UniProt P14780); test: Inhibition of MMP-9 (unknown origin) using 7-methoxycoumarin-4-yl)acetyl-Pro-Leu-Gly-Leu-(3-(2,4-dinitrophenyl)-L-2,3-diamino-propionyl)Ala-Arg-NH2 as substrate preincubated for 30 mins followed by substrate addition by fluorescence assay; procedure, shortened: as §3
Chain of Matrix metalloproteinase-9 (P14780 whole entry): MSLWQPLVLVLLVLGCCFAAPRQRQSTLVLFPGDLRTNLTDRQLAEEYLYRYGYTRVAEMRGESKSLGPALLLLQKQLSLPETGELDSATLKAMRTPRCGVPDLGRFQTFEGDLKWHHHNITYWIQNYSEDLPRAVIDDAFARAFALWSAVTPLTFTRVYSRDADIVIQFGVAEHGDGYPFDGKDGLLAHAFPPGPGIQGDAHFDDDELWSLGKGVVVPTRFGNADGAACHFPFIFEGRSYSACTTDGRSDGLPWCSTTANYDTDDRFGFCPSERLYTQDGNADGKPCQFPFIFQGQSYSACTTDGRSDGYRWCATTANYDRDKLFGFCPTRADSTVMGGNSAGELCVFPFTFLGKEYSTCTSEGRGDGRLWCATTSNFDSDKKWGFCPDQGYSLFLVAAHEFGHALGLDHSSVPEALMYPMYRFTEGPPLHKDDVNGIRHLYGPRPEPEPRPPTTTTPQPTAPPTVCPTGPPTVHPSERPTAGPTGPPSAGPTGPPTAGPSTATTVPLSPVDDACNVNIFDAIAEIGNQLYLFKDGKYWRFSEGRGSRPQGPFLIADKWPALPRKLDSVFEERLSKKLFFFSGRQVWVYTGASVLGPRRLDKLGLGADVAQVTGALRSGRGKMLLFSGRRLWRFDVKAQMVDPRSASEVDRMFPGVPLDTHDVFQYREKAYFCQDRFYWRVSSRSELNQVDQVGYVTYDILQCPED

IC50 [15] [nM]	IC50 [16] [nM]	IC50 [17] [nM]	IC50 [18] [nM]	SMILES	other results
–	–	–	–	COc1ccc(S(=O)(=O)N(CCn2cc(CCC[18F])nn2)[C@@H](C(=O)NO)C(C)C)cc1	Drug uptake [1]: 4.32 % ID/g; Drug uptake [2]: 3.55 % ID/g; Stability [3]: Stable; Drug uptake [4]: 7.1 % ID/g; Drug uptake [5]: 15.97 % ID/g; Drug uptake [6]: Not Active; Drug uptake [7]: Not Active; Drug uptake [8]: 0.67 % ID/g; Drug uptake [9]: 6.21 % ID/g; Drug uptake [10]: Not Active; logD at 1 min [11]: 1.25; Drug uptake [12]: 2.47 % ID/g; Drug uptake [13]: 30.27 % ID/g; Drug uptake [14]: Not Active
0.7	0.1	4	3	CC(C)[C@H](C(=O)NO)N(CCn1cc(CNS(=O)(=O)c2ccc(F)cc2)nn1)S(=O)(=O)c1ccc(OCCF)cc1	–
5	1	9	11	CC(C)[C@H](C(=O)NO)N(CCn1cc(CN(C)S(=O)(=O)c2ccc(F)cc2)nn1)S(=O)(=O)c1ccc(OCCF)cc1	–
0.4	0.07	2	2	CC(C)[C@H](C(=O)NO)N(CCn1cc(CCCF)nn1)S(=O)(=O)c1ccc(OCCF)cc1	–
0.3	0.3	0.5	0.2	CC(C)[C@H](C(=O)NO)N(Cc1cn(CCOCCOCCOCCOc2cccnc2F)nn1)S(=O)(=O)c1ccc(OCCF)cc1	–
0.2	0.09	5	0.6	COc1ccc(S(=O)(=O)N(CCn2cc(CNS(=O)(=O)c3ccc(F)cc3)nn2)[C@@H](C(=O)NO)C(C)C)cc1	–
0.2	0.6	2	0.2	CC(C)[C@H](C(=O)NO)N(Cc1cn(CCOCCOCCOCCF)nn1)S(=O)(=O)c1ccc(OCCF)cc1	–
1	1	4	4	Cc1ccc(S(=O)(=O)N(CCN=[N+]=[N-])[C@@H](C(=O)NO)C(C)C)cc1	–
2	0.1	3	0.4	Cc1ccc(S(=O)(=O)N(CCn2cc(COCCOCCOCCOCCOCCF)nn2)[C@@H](C(=O)NO)C(C)C)cc1	–
2	0.7	2	7	CC(C)[C@H](C(=O)NO)N(Cc1cn(CCF)nn1)S(=O)(=O)c1ccc(OCCF)cc1	–
4	3	3	6	Cc1ccc(S(=O)(=O)N(CCn2cc(CCCCOc3cccnc3F)nn2)[C@@H](C(=O)NO)C(C)C)cc1	–
1	1	3	3	COc1ccc(S(=O)(=O)N(CCn2cc(CN(C)S(=O)(=O)c3ccc(F)cc3)nn2)[C@@H](C(=O)NO)C(C)C)cc1	–
0.9	0.3	2	3	Cc1ccc(S(=O)(=O)N(CCn2cc(CCCF)nn2)[C@@H](C(=O)NO)C(C)C)cc1	–
0.4	0.05	0.7	0.07	COc1ccc(S(=O)(=O)N(CCn2cc(CCCF)nn2)[C@@H](C(=O)NO)C(C)C)cc1	–
1	6	4	2	COc1ccc(S(=O)(=O)N(CCn2cc(COCCOCCOCCOCCOCCF)nn2)[C@@H](C(=O)NO)C(C)C)cc1	–
0.5	0.04	0.9	0.3	COc1ccc(S(=O)(=O)N(CCn2cc(CCCCOc3cccnc3F)nn2)[C@@H](C(=O)NO)C(C)C)cc1	–
0.05	0.07	0.4	0.8	CC(C)[C@H](C(=O)NO)N(CCn1cc(CCCCOc2cccnc2F)nn1)S(=O)(=O)c1ccc(OCCF)cc1	–
35	7	5	10	CC(C)[C@H](C(=O)NO)N(CCn1cc(COCCOCCOCCOCCOCCF)nn1)S(=O)(=O)c1ccc(OCCF)cc1	–
1	1	4	4	CC(C)[C@H](C(=O)NO)N(CCN=[N+]=[N-])S(=O)(=O)c1ccc(OCCF)cc1	–
2	9	0.9	6	COc1ccc(S(=O)(=O)N(CCN=[N+]=[N-])[C@@H](C(=O)NO)C(C)C)cc1	–
